HSP90 inh – inhibitors of HSP90 luciferase refolding in rabbit reticulocyte lysate; luciferase refolding luminescence, 3 h; inhibition, % at 5.6 µM; 0.91% of 290,000 active; AID 1789;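 active means inhibition above the screen-wide mean plus 3 SD, computed separately per campaign, cut at about 16% in these data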;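 further: inhibitors lower the luminescence because luciferase stays unfolded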
SENP8 block-1 – blocks human SENP8 cleavage of Nedd8 substrate; recombinant SENP8, Nedd8 substrate fluorescence; inhibition, % at 20 µM; 0.64% of 360,000 active; AID 602440; in the data active means inhibition mostly above about 40%, no sharp cut-off; inactive means mostly below about 27%
Target sequence (Q96LD8 whole entry, looked up): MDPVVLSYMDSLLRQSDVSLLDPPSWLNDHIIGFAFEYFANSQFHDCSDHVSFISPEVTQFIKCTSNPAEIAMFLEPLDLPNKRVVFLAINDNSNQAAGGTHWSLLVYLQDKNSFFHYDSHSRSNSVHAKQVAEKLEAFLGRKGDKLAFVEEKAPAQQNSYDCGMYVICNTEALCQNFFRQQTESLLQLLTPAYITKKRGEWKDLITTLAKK
SENP1 inh – blocks the human SENP1 SUMO protease catalytic domain. inhibition, % at 10 µM. 0.21% of 360,000 active. recombinant SENP1 catalytic domain, CyPet-SUMO1-YPet FRET cleavage;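 active means inhibition at least 30% at 10 µM, raw YFP signal under a set limit, fluorescence ratio 0.5 to 1.5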
Target sequence (Q9P0U3 419-644 limits assumed): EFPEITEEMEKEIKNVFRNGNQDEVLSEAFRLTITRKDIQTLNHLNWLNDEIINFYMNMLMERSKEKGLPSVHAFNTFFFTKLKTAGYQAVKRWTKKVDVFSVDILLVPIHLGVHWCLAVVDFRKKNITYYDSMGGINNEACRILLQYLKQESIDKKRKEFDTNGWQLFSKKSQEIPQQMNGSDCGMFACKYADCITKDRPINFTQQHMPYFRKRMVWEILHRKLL
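System: Recombinant human SENP1 catalytic domain, His6-tagged | Incubation: Enzyme reaction for 50 min at room temperature, dark | Medium: Tris pH 8 with BME, BSA, NP40 and catalase | Also added: 25 nM SUMO1 FRET substrate | Compound: 10 µM single point, 0.5% DMSO | Measured by: FRET fluorescence in CFP and YFP emission channels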
SENP8 block-2 – SENP8 protease inhibition. purified SENP8, Z-RLRGG-aminoluciferin cleavage, luminescence. inhibition, % at 10 µM. 1.2% of 330,000 active; in the data active means inhibition above about 50%
SENP6 block – inhibitors of human SENP6 protease; Q9GZR1; Recombinant SENP6 catalytic domain, aminoluciferin luminescence; inhibition, % at 10 µM; 1.8% of 330,000 active; AID 2599;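 active means inhibition above about 50% at the single tested dose, limit read from the data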
SENP7 inh – inhibitors of human SENP7 protease | AID 434973 | inhibition, % at 5 µM | 1.5% of 330,000 active | Q9BQF6 | recombinant SENP7, Z-RLRGG-aminoluciferin luminescence, 40 min;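 active means inhibition above about 50% at the single test dose, limit read from the data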
HSP90 confirm – confirmation of HSP90 inhibitors | rabbit reticulocyte lysate, luciferase refolding luminescence, 3 h | shares compounds with HSP90 inh | 64% of 2,300 active | inhibition, % at 5.9 µM; in the data active means inhibition above about 18%
luciferase ctr – counter-screen for HSP90 inhibitors: inhibitors of firefly luciferase; shares compounds with HSP90 inh; purified native firefly luciferase, luminescence; inhibition, % at 5.9 µM; 48% of 2,300 active;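 active means inhibition above the mean inhibition of all tested sample wells plus 3 SD, cut at about 10% in these data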
Each line names hits and unclear results; the compound was inactive in the other large screens (follow-up assays come after a bar, where shown). An excerpt weighted towards active compounds, which were near 2.9% of everything screened.

CC1=CS/C(=C(/C#N)C(=O)N2CCOCC2)N1c1ccccc1	none
CCOC(=O)c1csc(NC(=O)c2ccc(OCC)cc2)n1	HSP90 inh 42 | HSP90 confirm 75 | luciferase ctr inactive
CN(C)c1ccc(C(O)Cc2nc3ccccc3n2C)cc1 (centres undefined)	HSP90 inh 46 | HSP90 confirm inactive | luciferase ctr inactive
COc1ccc(O)c(C(=O)CC(=O)c2ccc(F)cc2)c1	HSP90 inh 21 | HSP90 confirm 21 | luciferase ctr inactive
COc1ccccc1/C=C/C(=O)OCC(=O)Nc1ccc2c(c1)OCCO2	none (no result: HSP90 inh)
COc1ccc(Cn2cc(CN3CC(N4CCN(C5CCN(C)CC5)CC4)CS3(=O)=O)nn2)cc1 (centres undefined)	none (no result: HSP90 inh, SENP8 block-2, SENP6 block, SENP7 inh)
Cc1ccc(C(=O)NCCSC(C)(C)C)cc1	HSP90 inh 19 | HSP90 confirm 31 | luciferase ctr 24
CCN(CC)c1ccc(/C=N/N2C(=O)c3ccccc3C2=O)c(O)c1	none
CCOC(=O)c1sc(N)c(C#N)c1CSc1nc2ccc(C)cc2[nH]1	HSP90 inh 18.4 | HSP90 confirm inactive | luciferase ctr inactive
Cc1ccc(/C=C/C(=O)Nc2ccccc2C(N)=O)cc1	none (no result: SENP8 block-2, SENP6 block, SENP7 inh)
COc1ccc(C=O)cc1CN1CCCN(Cc2ccccc2F)S1(=O)=O	none
CC(=O)c1c(C)[nH]c(C(=O)Nc2ccc(C)cn2)c1C	HSP90 inh 27 | HSP90 confirm 79 | luciferase ctr 70
Cc1ccc(C(=O)Cc2ccccc2)cc1	none (no result: HSP90 inh, SENP8 block-2, SENP6 block, SENP7 inh)
CC1(C(=O)NS(=O)(=O)c2ccc(F)cc2F)CCN1C(=O)c1cccc(F)c1 (centres undefined)	none (no result: HSP90 inh, SENP8 block-2, SENP6 block, SENP7 inh)
CCCCCCC(=O)Nc1ccc(S(=O)(=O)Nc2onc(C)c2C)cc1	none (no result: HSP90 inh)
CCCN1C(=O)/C(=C\C=C2/Sc3ccccc3N2CCO)SC1=S	none
Cc1ccc(-c2c[n+](CC(=O)Nc3nc(-c4ccc(F)cc4)cs3)c3n2CCC3)cc1	HSP90 inh 26 | HSP90 confirm 19 | luciferase ctr inactive
Cc1[nH]n(-c2ccccc2)c(=O)c1C(c1ccccc1[N+](=O)[O-])C(C#N)C#N (centres undefined)	HSP90 inh 28 | HSP90 confirm inactive | luciferase ctr inactive
COc1ccc(-c2csc(-c3ccc(C(=O)O)cc3)n2)cc1	HSP90 inh 19.3 | HSP90 confirm 39.2 | luciferase ctr inactive
COc1ccc(-c2cc(=O)[nH][nH]2)cc1OC	HSP90 inh 34 | HSP90 confirm inactive | luciferase ctr inactive
CC(C)(C)C(=O)Nc1ccc(NC(=O)c2ccco2)nc1	HSP90 inh 91.4 | HSP90 confirm 88.8 | luciferase ctr 83.7
COc1ccc(C(=O)OCC(=O)c2ccc(F)cc2)cc1OC	none (no result: HSP90 inh)
CC1(C)C(C=C(Cl)Cl)C1C(=O)N(Cc1cccc(Cl)c1)C1CCS(=O)(=O)C1 (centres undefined)	HSP90 inh 16.9 | HSP90 confirm inactive | luciferase ctr inactive
O=C(Cc1ccccc1)Nc1cccc([N+](=O)[O-])c1	none
COc1ccc(OC)c(Nc2nc(-c3sc(N)nc3C)cs2)c1	HSP90 inh 26.0 | HSP90 confirm inactive | luciferase ctr inactive
Cc1ccc(Nc2nc(-c3sc(NC(=O)c4cccc(Cl)c4)nc3C)cs2)cc1	HSP90 inh 70 (no result: SENP8 block-1, SENP1 inh) | HSP90 confirm 46 | luciferase ctr inactive
CCOC(=O)c1csc(NC(=O)c2cc3ccccc3o2)n1	HSP90 inh 58 | HSP90 confirm 88 | luciferase ctr inactive
COc1ccc(C(=O)Nn2c(SCC(=O)c3ccccc3)nc3ccccc3c2=O)cc1	HSP90 inh 48.1 | HSP90 confirm 53.4 | luciferase ctr 48.4
Cc1cc(-c2csc(NC(=O)c3cc4ccccc4o3)n2)c(C)n1C	HSP90 inh 41 | HSP90 confirm 34 | luciferase ctr inactive
